The list is not random: actives were taken first. Their share in the collection is about 4.3%.
WT yeast gro inh: growth inhibition of WT yeast, mitochondrial fusion screen | mitochondrial fusion phenotypic screen, WT strain | inhibition, % at 10 µM | hit rate 2.1% among 190,000; in the data active = inhibition above about 58%; tested in S. cerevisiae
RAM network inh: yeast RAM network inhibition; S. cerevisiae dse1pr::URA3 reporter, 5-FOA growth OD615, 2 d; analog-sensitive cbk1-as2 kinase mutant strain; inhibition, % at 50 µM; hit rate 1.8% among 190,000;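 active = inhibition above a set limit, 3 SD over mean compound inhibition, cut at about 8.4% in these data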;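 also: 0% = DMSO-only wells with no growth and 100% = 10 µM 1-NA-PP1 full growth; inhibition rescues growth on 5-FOA so higher OD means more RAM inhibition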
Yeast growth inh: chemicals that inhibit yeast BB579 growth in restrictive medium (lifespan-shortening candidates) | S. cerevisiae BB579 growth, OD615, 48 h | inhibition, % at 10 µM | hit rate 0.51% among 140,000 | AID 804;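 active = inhibition above a set limit, 3 SD over the mean compound inhibition, cut at about 44% in these data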
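System: DeaD yeast strain BB579; buffer or medium: CSMM-D dextrose restrictive medium; technique: OD at 615 nm; schedule: 4 h cell preincubation, 48 h compound exposure, 30 °C humidified; doses: single 10 µM dose; controls: amphotericin B 10 µg/mL, positive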
Yeast lifespan up: yeast lifespan extension; S. cerevisiae growth with nicotinamide, OD615; deaD strain in restrictive glucose medium; inhibition of the nicotinamide effect, % at 10 µM; hit rate 0.68% among 130,000; AID 775;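 active = inhibition above a set limit, placed 3 SD over the median of all compounds, cut at about 26% in these data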;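 also: 0% = nicotinamide-treated wells and 100% = cells grown without nicotinamide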
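System: DeaD-strain S. cerevisiae / Buffer or medium: CSMM-D, restrictive glucose (dextrose) synthetic minimal medium / Probe or stimulus: nicotinamide, 1.5 mM, co-present with compound / Compound: one concentration, 10 µM, DMSO 0.25% / Incubation: 48 h compound exposure at 30 °C, humidified / Technique: optical density (absorbance) at 615 nm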
An asterisk follows results filed as active; nt = not tested or not shown.

SMILES	WT yeast gro inh	RAM network inh	Yeast growth inh	Yeast lifespan up
CC(C)(C)c1[nH]nc2c1C(c1ccc(OC(=O)c3ccco3)cc1)C(C#N)=C(N)O2 (centres undefined)	-1	10*	-84	-3
O=C(COc1ccc(Cl)cc1Cl)Nc1ccccn1	66*	2	-1	-8
Nc1ccccc1Oc1c(F)c(F)c(Oc2ccccc2N)c(F)c1F	22	3	nt	nt
CCN(CC)c1nc2ccccc2nc1C(C#N)C(=O)NCCCOC (centres undefined)	-11	1	-5	-11
CCCn1c(SCC(=O)c2cc(OC)ccc2OC)nnc1C(C)C	-9	2	2	-1
Cc1[nH]c2ccccc2c1/C=N/NC(=O)Nc1ccccc1	-3	8	nt	nt
CCC12CN3CC(CC)(CN(C1)C3c1c(O)ccc3ccccc13)C2=O (centres undefined)	14	0	-38	26*
O=C(CCn1c(=S)[nH]c2ccccc2c1=O)NCCc1ccc(Cl)cc1	5	1	nt	nt
N#CC1=C(N)Nc2ncnn2C1c1ccc(F)cc1 (centres undefined)	15	1	7	0
COc1ccc(C(=O)Nc2ccc(OCc3ccccc3)cc2)cc1[N+](=O)[O-]	-2	1	9	60*
Cc1ccc(SCC(=O)NC(=O)c2ccc(S(=O)(=O)N(C)C)cc2)cc1C	3	0	4	1
CC(C)CN(C(=O)c1nn(C)c(=O)c2ccccc12)c1nc2ccccc2s1	67*	2	-2	-5
CCOC(=O)CC1C(=O)NCCN1S(=O)(=O)c1ccc(Cl)cc1Cl (centres undefined)	12	0	-14	-20
CCCSc1ccc2nc(-c3ccccc3)cn2c1	70*	0	-39	-4
NC(=O)Cn1c(=O)n(CCc2ccccc2)c(=O)c2c3c(sc21)CCCC3	-12	0	-5	-7
Cc1ccc(NC(=O)Cn2nnc3ccccc3c2=O)cc1C	15	0	nt	nt
CC1(C)C2CCC1(C)C(OC(=O)CC(=O)O)C2 (centres undefined)	64*	3	-36	0
O=C(/C=C/c1cccc([N+](=O)[O-])c1)N1CCN(c2ccccc2F)CC1	-1	3	-28	-4
Cc1ccc(-n2c(C)cc(C(=O)COC(=O)c3ccc[nH]c3=O)c2C)cc1C	19	1	99*	-12
Cc1cc(C)c(NC(=O)c2cc(=O)c3ccccc3o2)c(C)c1	-7	0	-23	0
CCc1cccc2c(C(=O)COC(=O)c3ccc([N+](=O)[O-])s3)c[nH]c12	96	3	98*	-9
CCOC(=O)c1oc2ccccc2c1CSc1nnnn1-c1ccc(C)cc1	28	10*	-24	4
C/C(=N\NC(=O)c1cccnc1)c1c(O)cc(C)oc1=O	3	-1	-22	42*
CCOC(=O)COc1c(Br)cc(/C=C2\SC(=O)N(CC(=O)N3CCCC3)C2=O)cc1OC	-7	11*	-52	-11
COc1cc(Cl)c(C)cc1NC(C)C(=O)Nc1cc(C(F)(F)F)ccc1N1CCOCC1 (centres undefined)	65*	6	-41	7
SMILES	WT yeast gro inh	RAM network inh	Yeast growth inh	Yeast lifespan up
O=C(c1ccco1)N1CCN(S(=O)(=O)c2cccc([N+](=O)[O-])c2)CC1	2	3	nt	nt
C1CCN=C(Nc2nc3c(s2)CCCC3)CC1	62*	0	-41	0
CCOc1ccccc1OCC(=O)NCCc1ccc(S(N)(=O)=O)cc1	5	2	nt	nt
O=C(CN1C2=NCCCN2c2ccccc21)c1ccc(Cl)cc1Cl	11	3	10	-3
Cc1cc(SCC(=O)c2cc3ccccc3o2)nc2ccccc12	-8	11*	-33	-8
Cc1ccc(Nc2nc(N)nc(CSc3nc4ccccc4s3)n2)cc1	86*	9.8*	-71	-20
CCc1ccc(-n2cccc2/C=C2/C(=N)N3C(=NC2=O)SN=C3S(C)(=O)=O)cc1	10	11*	nt	nt
COC(=O)C1=C(C)C(c2ccc(OC)cc2OC)NC(=O)N1 (centres undefined)	-13	2	-49	-9
Cc1ccc(C)c(N2CCN(C(=O)C3CCN(c4nc(C)cc(C)n4)CC3)CC2)c1	67*	1	-49	-9
COc1cc(=O)n(C)c2c(O)cccc12	-4	-1	nt	nt
CC(c1ccco1)N(C(=O)c1ccccc1NS(=O)(=O)c1cccc([N+](=O)[O-])c1)c1ccccn1 (centres undefined)	14	5	-20	34*
CCOC(=O)c1cc(C#N)c(SCc2cccc3ccccc23)nc1C	-12	10*	-18	-9

Screening results: PubChem, SRMLSC
